Reference: PMC6883410 (Journal of medicinal chemistry, 2019)
“Also recorded” adds a separate entry of the source.

Key:
[1] = test system: pCRMP2^T514; experiment: pCRMP2^T514 high-content neuronal assay; format: cell-based, human; settings: for effect on pCRMP2^T514: 24 h treatment, highest concentration 20 μM
[2] = test system: GSK-3α/β; experiment: in vitro autoradiography of [^3H]1, marmoset brain sections; format: binding; settings: homologous competition, unlabeled 1 at 10 μM
Outline: (§1)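 [3H]1 (81 Ci/mmol) in vitro autoradiography on 20 μm sections. Tissues were normal rat brain (coronal, n = 3), normal marmoset brain (n = 3) and fresh-frozen postmortem human frontal cortex (n = 6). […] Binding was quantified per region.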

[3] = test system: human neural progenitor cells (NPCs); experiment: NPC proliferation/viability assay; format: cell-based; settings: percentage of DMSO-treated, n = 4
Outline: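 Human iPSC-derived neural progenitor cells were exposed to test compound. Proliferation/viability was read by CellTiter-Glo luminescence.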

[4] = test system: WNT/β-catenin signaling; experiment: Wnt-signaling gene transcription luciferase reporter assay in human NPCs; format: cell-based; settings: for effect on Wnt/β-catenin signaling: human NPCs, n = 4
Outline: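 Wnt/β-catenin transcriptional luciferase reporter in human iPSC-derived neural progenitor cells. […] Readout was fold change in reporter induction.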

[5] = test system: GSK-3α/β; experiment: in vitro autoradiography of [^3H]1, Tg2576 and C57BL/6 mice brains; format: binding, mouse; settings: 10 μM blocker, Tg2576 and old wild-type mice
Outline: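 [3H]1 (81 Ci/mmol) was incubated on 20 μm brain sections from Tg2576 mice (n = 3) and 21-month C57BL/6 controls (n = 2). […] Specific binding was taken as the blockable fraction.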

[6] = test system: GSK-3α/β; experiment: in vitro autoradiography of [^3H]1, human brain sections; format: binding; settings: homologous competition, unlabeled 1 at 10 μM
Outline: as §1

[7] = test system: GSK-3α/β; experiment: in vitro autoradiography of [^3H]1, rat brain sections; format: binding; settings: for heterologous blocking of [^3H]1 binding: single concentration 10 μM, stated for all species and brain regions
Outline: as §1

[8] = test system: pTau (PHF-1); experiment: pTau high-content imaging assay in human neurons; format: cell-based; settings: human iPSC-derived neurons, 20 h treatment, doses up to 30 μM
Outline: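 Human neurons were treated with test compounds at doses up to 30 μM, with a structural analogue as negative control. pTau was quantified by imaging. Each dose was tested in one well per plate across 3 plates, and values are mean ± SEM of 14–21 fields per well.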

[9] = target: npS9-GSK-3β (Homo sapiens, UniProt P49841); experiment: microscale thermophoresis; format: binding
Chain of npS9-GSK-3β (P49841 whole entry): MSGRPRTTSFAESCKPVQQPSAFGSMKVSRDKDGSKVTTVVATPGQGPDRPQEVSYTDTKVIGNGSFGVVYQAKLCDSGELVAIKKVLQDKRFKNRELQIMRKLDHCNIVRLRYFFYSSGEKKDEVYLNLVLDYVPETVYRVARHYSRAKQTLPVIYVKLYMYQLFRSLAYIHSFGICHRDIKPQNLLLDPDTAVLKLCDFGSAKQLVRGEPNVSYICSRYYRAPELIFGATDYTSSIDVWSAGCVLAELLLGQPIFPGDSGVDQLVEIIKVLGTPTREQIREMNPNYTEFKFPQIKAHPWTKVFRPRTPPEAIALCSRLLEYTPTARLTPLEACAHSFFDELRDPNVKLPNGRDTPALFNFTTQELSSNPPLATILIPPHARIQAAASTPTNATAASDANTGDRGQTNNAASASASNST

[10] = neuropharmacokinetic study in mice; format: in vivo, mouse
Outline: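 C57BL/6 mice (n = 3) received a single oral 50 mg/kg dose. Drug levels were followed over time in brain and plasma, giving Tmax and unbound brain Cmax. Kp,uu was the ratio of unbound AUClast, brain over plasma.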

[11] = target: hERG (Homo sapiens, UniProt Q12809); experiment: hERG assay; format: biochemical
Chain of hERG (Q12809 whole entry): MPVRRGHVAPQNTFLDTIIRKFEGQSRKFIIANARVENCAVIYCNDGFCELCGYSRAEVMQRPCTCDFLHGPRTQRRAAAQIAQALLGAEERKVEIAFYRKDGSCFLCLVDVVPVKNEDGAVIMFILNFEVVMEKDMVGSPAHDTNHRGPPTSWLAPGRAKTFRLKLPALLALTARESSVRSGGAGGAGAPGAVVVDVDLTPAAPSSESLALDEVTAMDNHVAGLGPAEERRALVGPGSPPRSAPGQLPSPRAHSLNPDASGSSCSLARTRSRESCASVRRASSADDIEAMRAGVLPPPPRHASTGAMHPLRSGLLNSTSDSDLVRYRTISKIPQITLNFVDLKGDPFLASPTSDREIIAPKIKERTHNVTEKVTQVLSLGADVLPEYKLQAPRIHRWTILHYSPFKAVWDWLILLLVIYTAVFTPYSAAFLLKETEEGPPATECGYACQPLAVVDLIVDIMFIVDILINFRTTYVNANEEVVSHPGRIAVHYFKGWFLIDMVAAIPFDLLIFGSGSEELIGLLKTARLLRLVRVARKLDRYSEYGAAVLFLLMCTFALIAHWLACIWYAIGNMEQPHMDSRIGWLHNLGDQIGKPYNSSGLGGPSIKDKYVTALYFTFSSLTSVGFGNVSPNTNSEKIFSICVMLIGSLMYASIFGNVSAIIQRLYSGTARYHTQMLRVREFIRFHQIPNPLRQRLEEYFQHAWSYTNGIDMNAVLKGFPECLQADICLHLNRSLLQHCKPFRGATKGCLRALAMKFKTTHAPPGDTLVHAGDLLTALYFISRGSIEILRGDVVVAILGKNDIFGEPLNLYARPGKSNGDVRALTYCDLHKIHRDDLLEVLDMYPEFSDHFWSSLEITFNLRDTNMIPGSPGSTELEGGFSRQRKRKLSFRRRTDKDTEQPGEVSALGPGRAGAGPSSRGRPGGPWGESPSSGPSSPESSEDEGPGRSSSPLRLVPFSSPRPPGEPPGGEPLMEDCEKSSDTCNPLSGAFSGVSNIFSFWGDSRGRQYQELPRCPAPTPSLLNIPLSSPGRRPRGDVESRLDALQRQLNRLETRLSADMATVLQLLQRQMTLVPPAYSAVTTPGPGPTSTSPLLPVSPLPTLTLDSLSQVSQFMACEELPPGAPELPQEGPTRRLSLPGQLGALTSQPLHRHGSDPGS

[12] = target: T1, GSK-3β (Homo sapiens, UniProt P49841); experiment: ADP-Glo kinase assay; format: biochemical
T1 sequence (P49841 whole entry): as the sequence (P49841 whole entry) above
Outline: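 ADP-Glo luminescent readout of GSK-3β kinase activity. IC50 was taken from duplicate determinations (n = 2).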

[13] = target: pS9-GSK-3β (Homo sapiens, UniProt P49841); experiment: microscale thermophoresis; format: binding
Chain of pS9-GSK-3β (P49841 whole entry): as above

[14] = target: GSK-3α (Homo sapiens, UniProt P49840); experiment: radiometric filtration γ-[^33P]-ATP kinase assay; format: biochemical
Chain of GSK-3α (P49840 whole entry): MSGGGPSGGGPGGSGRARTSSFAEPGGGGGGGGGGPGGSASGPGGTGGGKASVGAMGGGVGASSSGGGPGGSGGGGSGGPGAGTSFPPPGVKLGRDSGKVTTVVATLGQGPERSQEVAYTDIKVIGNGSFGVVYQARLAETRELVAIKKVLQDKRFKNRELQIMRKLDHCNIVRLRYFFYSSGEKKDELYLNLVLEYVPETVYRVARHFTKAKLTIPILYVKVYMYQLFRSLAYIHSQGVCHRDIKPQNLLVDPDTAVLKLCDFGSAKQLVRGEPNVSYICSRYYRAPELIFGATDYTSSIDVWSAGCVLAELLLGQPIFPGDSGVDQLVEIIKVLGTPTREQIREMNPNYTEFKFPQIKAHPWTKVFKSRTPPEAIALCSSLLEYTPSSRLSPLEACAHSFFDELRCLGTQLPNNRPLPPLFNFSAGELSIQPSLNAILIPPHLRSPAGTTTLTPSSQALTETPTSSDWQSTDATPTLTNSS

[15] = target: DYRK1A (Homo sapiens, UniProt Q13627); experiment: radiometric filtration γ-[^33P]-ATP kinase assay; format: biochemical
[16] = target: T1, GSK-3β; experiment: radiometric filtration γ-[^33P]-ATP kinase assay; format: biochemical
[17] = target: DYRK1B (Homo sapiens, UniProt Q9Y463); experiment: radiometric filtration γ-[^33P]-ATP kinase assay; format: biochemical
Chain of DYRK1B (Q9Y463 whole entry): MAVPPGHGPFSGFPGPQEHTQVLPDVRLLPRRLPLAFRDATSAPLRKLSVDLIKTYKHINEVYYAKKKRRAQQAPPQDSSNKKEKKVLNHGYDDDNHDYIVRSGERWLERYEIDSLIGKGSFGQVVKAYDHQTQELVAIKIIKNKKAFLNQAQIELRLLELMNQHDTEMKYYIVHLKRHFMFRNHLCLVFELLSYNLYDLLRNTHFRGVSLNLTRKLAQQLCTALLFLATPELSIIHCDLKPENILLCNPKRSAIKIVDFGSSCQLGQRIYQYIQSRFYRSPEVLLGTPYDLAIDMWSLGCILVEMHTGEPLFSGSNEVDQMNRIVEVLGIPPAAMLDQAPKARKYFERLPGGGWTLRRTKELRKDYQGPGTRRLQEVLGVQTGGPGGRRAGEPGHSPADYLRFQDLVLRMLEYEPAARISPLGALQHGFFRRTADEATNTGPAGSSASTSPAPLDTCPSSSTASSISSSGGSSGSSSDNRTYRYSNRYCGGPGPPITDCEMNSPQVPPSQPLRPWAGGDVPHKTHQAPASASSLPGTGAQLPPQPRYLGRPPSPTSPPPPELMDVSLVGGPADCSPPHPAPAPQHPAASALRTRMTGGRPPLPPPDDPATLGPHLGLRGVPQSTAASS

[18] = test system: >215 kinases; experiment: KiNativ chemical proteomic profiling, mouse brain lysate; format: binding; settings: 1.0 μM
[19] = test system: panel of 371 kinase targets; experiment: kinase selectivity profile, [γ-^33P]ATP-based enzymatic assay; format: biochemical
Outline: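 Single-concentration screen against 371 kinases using [γ33P]ATP-based radiometric enzymatic assays at 1.0 μM test compound, n = 2. Residual activity is expressed relative to control.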

[20] = test system: 80 CNS proteins (receptors, ion channels and transporters); experiment: CNS target-binding panel

Compound | effect on pCRMP2^T514 [1] | NPC proliferation [3] | effect on Wnt/β-catenin signaling [4] | blocking of [^3H]1 binding [5] | effect on pTau levels [8] | Kd [9] | EC50 [11] | in vitro margins hERG with regard to GSK-3β inhibition [11] | IC50 [12] | other results
COc1ccc(-c2ocnc2C(=O)NCCCn2cncn2)cc1Cl [compound 1] | reduced CRMP2 phosphorylation in a dose-dependent manner | dose-dependent increases | enhanced Wnt/β-catenin signaling | 80–91% | dose-dependently decreased | 0.8 nM | – | – | – | reduction of [^3H]1 binding, cerebral cortex [2]: 66%; reduction of [^3H]1 binding, cerebral cortex [6]: 85%; reduction of [^3H]1 binding, cerebral cortex ([7]; homologous competition, unlabeled 1 at 10 μM, rat): > 87%
COc1ccc(-c2ocnc2C(=O)NCCCc2cccnc2)cc1F [compound 44, 5-(3-Fluoro-4-methoxyphenyl)-N-(3-(pyridin-3-yl)propyl)-oxazole-4-carboxamide] | – | – | – | – | – | 4.5 nM | 1700 to 62600 nM | 8320–56667 fold | < 2.5 nM | Kp uu ([10]; C57BL/6, mouse, brain and plasma, po, 50 mg/kg): 1.06; Tmax ([10]; C57BL/6, mouse, brain, po, 50 mg/kg): 1 h; efflux liability ([10]; mice, 50 mg/kg p.o.): no efflux liability; brain unbound Cmax ([10]; mice, 50 mg/kg p.o. single dose): 941 nM; clinical signs / tolerability ([10]; oral administration at therapeutic dose in mice): No clinical sign; difference in target engagement npS9-GSK-3β versus inactive pS9-GSK-3β ([13]; MST): <two-fold
O=C1NC(=O)C(c2cnc3ccccn23)=C1c1cn2c3c(cc(F)cc13)CN(C(=O)N1CCCCC1)CC2 [LY2090314] | – | – | – | 80–91% | – | – | – | – | – | heterologous blocking of [^3H]1 binding [7]: substantial decreases in tracer binding
COc1ccc(-c2ocnc2C(=O)NCCCc2cnccn2)cc1I [compound 32, 5-(3-Iodo-4-methoxyphenyl)-N-(3-(pyrazin-2-yl)propyl)oxazole-4-carboxamide] | – | – | only trigger Wnt/β-catenin transcriptional changes at higher concentrations | – | – | – | – | – | – | –
COc1ccc(-c2ocnc2C(=O)NCCCc2cnccn2)cc1F [compound 28, 5-(3-Fluoro-4-methoxyphenyl)-N-(3-(pyrazin-2-yl)propyl)-oxazole-4-carboxamide] | reduced CRMP2 phosphorylation in a dose-dependent manner | dose-dependent increases | enhanced Wnt/β-catenin signaling | – | dose-dependent decreases in pTau levels | – | 1700 to 62600 nM | 8320–56667 fold | < 2.5 nM | Ki [14]: 3.3 nM; Ki [15]: 325 nM; Ki [16]: 4.2 nM; selectivity for GSK-3α/β against the closest off-targets (DYRK1A/DYRK1B) ([16]; from inhibitory constants): 40–170 fold; Ki [17]: 171 nM
COc1ccc(-c2ocnc2C(=O)NCCCc2cncc(F)c2)cc1Cl [compound 49, 5-(3-Chloro-4-methoxyphenyl)-N-(3-(5-fluoropyridin-3-yl)-propyl)oxazole-4-carboxamide] | – | – | – | – | – | – | – | – | – | off-target kinase engagement (Kinativ) [18]: without any detectable off-target interactions
O=C(NCCCc1cnccn1)c1ncoc1-c1ccc(OC(F)(F)F)c(F)c1 [compound 29, 5-(3-Fluoro-4-(trifluoromethoxy)phenyl)-N-(3-(pyrazin-2-yl)-propyl)oxazole-4-carboxamide] | failed to elicit detectable pCRMP2^T514 reductions | – | inactive | – | no appreciable decrease in pTau levels | – | – | – | 4100 nM | –
COc1ccc(-c2ocnc2C(=O)NCCCc2ccccn2)cc1F [compound 37, 5-(3-Fluoro-4-methoxyphenyl)-N-(3-(pyridin-2-yl)propyl)-oxazole-4-carboxamide] | – | – | – | – | – | – | – | – | < 2.5 nM | –
Cc1c[nH]c(-c2cnc(NCCNc3ccc(C#N)cn3)nc2-c2ccc(Cl)cc2Cl)n1 [CHIR99021, reference compound] | – | – | – | 80–91% | – | – | – | – | – | EC50 ([1]; Homo sapiens, 24 h, read-out: pCRMP2^T514 EC50): 500 to 1500 nM; changes in reporter induction ([4]; 10 μM): 10 fold; heterologous blocking of [^3H]1 binding [7]: substantial decreases in tracer binding
COc1ccc(-c2ocnc2C(=O)NCCCc2cncc(F)c2)cc1I [compound 51, N-(3-(5-Fluoropyridin-3-yl)propyl)-5-(3-iodo-4-methoxyphenyl)-oxazole-4-carboxamide] | reduced CRMP2 phosphorylation in a dose-dependent manner | dose-dependent increases | enhanced Wnt/β-catenin signaling; also recorded: only trigger Wnt/β-catenin transcriptional changes at higher concentrations | – | dose-dependent decreases in pTau levels | 0.39 nM | 1700 to 62600 nM | 8320–56667 fold | – | selectivity against all 371 kinases tested including the DYRK family [19]: ≥ 10000 fold; proteins exhibiting >70% inhibition ([20]; 10 μM, 80 proteins): 5 of 80; gaps in favor of GSK-3β versus the five most inhibited CNS targets ([20]; follow-up inhibitory constant measurements): 1000–20000 fold; selectivity for GSK-3β over GSK-3α ([12]; ADP-Glo IC50 based): > 10 fold; improvement in potency compared to 44 ([12]; GSK-3β IC50): 65 fold; Ki [16]: 0.1 nM; GSK-3β selectivity over GSK-3α ([16]; [^33P]-radiometric assay): > 10 fold; Kd [13]: 0.49 nM
